Calls of active or inactive are those of the source. No cut-off for these calls is given here.
Tests used:
[1] = biological target: 72 kDa type IV collagenase (Homo sapiens) (UniProt P08253); experiment: Inhibition of human MMP2 (Tyr110 to Asp452 residues) expressed in yeast at 50 to 100 uM using Mca-Pro-LeuGly-Leu-Dpa-Ala-Arg-NH2.AcOH as substrate preincubated for 30 mins followed by substrate addition measured after 20 mins by fluorescence assay relative to control
Procedure, shortened: (§1)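 Human recombinant MMP-2 (1.16 U/well) or MMP-12 (0.007 U/well) in 50 mM HEPES, 10 mM CaCl2, 0.05% Brij-35, pH 7.5. Enzyme and inhibitor pre-incubated 30 min at 37 °C, then OmniMMP fluorogenic substrate (4 μM) added. Fluorescence rise followed 20 min at ex/em 320/400 nm. Activity relative to no-inhibitor wells, with 200 μM NSA as 0%. Run in triplicate.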

Escherichia coli [2] = experiment: Inhibition of NDM1 in Escherichia coli isolate Ch8.72 assessed as potentiation of imipenem-induced antibacterial activity by measuring imipenem MIC at 100 mg/L after 18 to 20 hrs by broth microdilution assay (reference value: 16 mg/L)
HEK293 = experiment: Cytotoxicity against HEK293 cells assessed as change in morphology up to 400 uM after 4 to 24 hrs by microscopic assay; assay type: cell-based; details: human
Procedure, shortened: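 HEK293 cells treated as in the viability assay (4 or 24 h, DMSO vehicle control). Imaged by epifluorescence microscopy at 20X magnification to assess growth and morphology.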

[3] = biological target: Metallo-beta-lactamase type 2 (Klebsiella pneumoniae) (UniProt C7C422); experiment: Inhibition of NDM1 in Klebsiella pneumoniae isolate Pd1.54 assessed as potentiation of imipenem-induced antibacterial activity by measuring imipenem MIC at 100 mg/L after 18 to 20 hrs by broth microdilution assay (reference value: 8 mg/L)
[4] = tested on: histone deacetylase 1/6 (Homo sapiens); experiment: Selectivity ratio of compound effect for inhibition of bacterial MBP-fused NDM1 expressed in Escherichia coli BL21(DE3) to compound effect for inhibition of human histone deacetylases HDAC-1/HDAC-6
[5] = biological target: Carbonic anhydrase 2 (Homo sapiens) (UniProt P00918); experiment: Inhibition of human carbonic anhydrase 2 at 10 uM using p-nitrophenyl acetate as substrate preincubated for 10 mins followed by substrate addition measured for 15 mins
Procedure, shortened: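 hCAII (100 nM) in 50 mM HEPES pH 8.0 pre-incubated with inhibitor for 10 min at 30 °C. p-Nitrophenyl acetate (500 μM) then added and absorbance at 405 nm followed 15 min. Activity relative to no-inhibitor wells, with 50 μM benzene sulfonamide as 0%. Run in triplicate.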

Klebsiella pneumoniae = experiment: Effect on growth of Klebsiella pneumoniae isolate Pd1.53 at 100 mg/L after 18 to 20 hrs by broth microdilution assay
Procedure, shortened: (§2)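 Mueller-Hinton broth microdilution per CLSI, triplicate. blaNDM-1 clinical isolates grown from OD600 0.1 to 0.224 (~1–2 × 10^8 CFU/mL), diluted 3 μL into 4997 μL MH, and 100 μL added to 100 μL of compound (100 mg/L) alone. Incubated 37 °C for 18–20 h, then scored for growth.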

[6] = Selectivity ratio of compound effect for inhibition of bacterial MBP-fused NDM1 expressed in Escherichia coli BL21(DE3) to compound effect for inhibition of human MMP2 (Tyr110 to Asp452 residues) expressed in yeast
[7] = biological target: Histone deacetylase 1 (Homo sapiens) (UniProt Q13547); experiment: Inhibition of full length human C-terminal FLAG/His-tagged HDAC1 expressed in baculovirus infected sf9 cells at 50 to 100 uM using HDAC substrate 3 preincubated for 5 mins followed by substrate addition measured after 30 mins by fluorescence assay
Procedure, shortened: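 Inhibitor pre-incubated 5 min, then HDAC substrate 3 (20 μM) added, 30 min at 37 °C. Developer added for 15 min at room temperature; fluorescence read at ex/em 360/460 nm. Activity relative to no-inhibitor wells, with 200 μM SAHA as 0%. Run in triplicate.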

[8] = biological target: Macrophage metalloelastase (Homo sapiens) (UniProt P39900); experiment: Inhibition of human MMP12 (Phe99 to Leu271 residues) expressed in Escherichia coli at 10 uM using Mca-Pro-LeuGly-Leu-Dpa-Ala-Arg-NH2.AcOH as substrate preincubated for 30 mins followed by substrate addition measured after 20 mins by fluorescence assay relative to control; procedure, shortened: as §1
[9] = biological target: Metallo-beta-lactamase type 2 (Serratia marcescens, UniProt P52699); experiment: Inhibition of Serratia marcescens IMP1 expressed in Escherichia coli BL21(DE3) using fluorocillin as substrate preincubated for 10 mins followed by substrate addition measured after 20 mins by HTS assay
Bacteria = experiment: Inhibition of bacterial MBP-fused NDM1 expressed in Escherichia coli BL21(DE3) ausing fluorocillin as substrate preincubated for 20 mins followed by substrate addition measured at 1 sec time interval for 25 mins in presence of ZnSO4 by fluorescence assay
Escherichia coli [10] = experiment: Effect on growth of Escherichia coli isolate Ah8.73 at 100 mg/L after 18 to 20 hrs by broth microdilution assay; procedure, shortened: as §2

Macrophage metalloelastase (Homo sapiens), sequence (P39900 106-470 limits assumed): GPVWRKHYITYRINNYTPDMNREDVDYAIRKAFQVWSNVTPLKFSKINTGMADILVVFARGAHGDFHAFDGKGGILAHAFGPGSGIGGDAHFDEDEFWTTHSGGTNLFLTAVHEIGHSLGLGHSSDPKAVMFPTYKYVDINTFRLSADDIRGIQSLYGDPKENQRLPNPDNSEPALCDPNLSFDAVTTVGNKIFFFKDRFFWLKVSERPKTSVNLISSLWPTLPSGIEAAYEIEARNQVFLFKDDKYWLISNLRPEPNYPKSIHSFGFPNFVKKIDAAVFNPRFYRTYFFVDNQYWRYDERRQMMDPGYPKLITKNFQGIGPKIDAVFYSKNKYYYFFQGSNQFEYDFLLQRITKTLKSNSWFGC
Histone deacetylase 1 (Homo sapiens), sequence (Q13547 whole entry): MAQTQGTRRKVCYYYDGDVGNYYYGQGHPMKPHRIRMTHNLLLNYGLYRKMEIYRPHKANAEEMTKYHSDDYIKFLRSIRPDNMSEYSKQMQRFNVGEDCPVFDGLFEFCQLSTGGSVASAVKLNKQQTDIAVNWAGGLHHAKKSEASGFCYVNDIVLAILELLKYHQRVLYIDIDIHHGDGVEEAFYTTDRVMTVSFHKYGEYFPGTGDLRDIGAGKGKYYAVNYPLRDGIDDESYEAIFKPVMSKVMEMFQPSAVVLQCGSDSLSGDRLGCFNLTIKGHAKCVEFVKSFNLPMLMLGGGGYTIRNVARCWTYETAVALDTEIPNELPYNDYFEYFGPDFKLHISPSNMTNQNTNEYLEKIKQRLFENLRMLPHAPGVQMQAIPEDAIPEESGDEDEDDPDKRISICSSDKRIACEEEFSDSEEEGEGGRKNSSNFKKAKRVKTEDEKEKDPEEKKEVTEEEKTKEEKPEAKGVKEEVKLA
Metallo-beta-lactamase type 2, sequence (P52699 whole entry, the tested form may be a part): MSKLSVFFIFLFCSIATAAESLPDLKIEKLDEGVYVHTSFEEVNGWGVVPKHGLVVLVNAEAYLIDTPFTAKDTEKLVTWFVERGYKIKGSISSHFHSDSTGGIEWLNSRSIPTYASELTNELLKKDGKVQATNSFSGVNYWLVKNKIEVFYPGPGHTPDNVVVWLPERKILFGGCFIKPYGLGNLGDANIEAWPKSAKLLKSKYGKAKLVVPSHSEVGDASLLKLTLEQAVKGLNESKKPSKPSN
Metallo-beta-lactamase type 2 (Klebsiella pneumoniae), sequence (C7C422 whole entry, the tested form may be a part): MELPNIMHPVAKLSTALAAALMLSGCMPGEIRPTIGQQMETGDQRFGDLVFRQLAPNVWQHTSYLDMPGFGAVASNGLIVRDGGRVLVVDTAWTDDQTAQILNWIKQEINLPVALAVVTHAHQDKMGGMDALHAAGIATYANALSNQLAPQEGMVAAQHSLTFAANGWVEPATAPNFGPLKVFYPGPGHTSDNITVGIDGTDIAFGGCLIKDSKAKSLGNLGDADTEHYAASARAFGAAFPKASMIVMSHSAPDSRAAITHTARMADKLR
72 kDa type IV collagenase (Homo sapiens), sequence (P08253 110-660 limits assumed): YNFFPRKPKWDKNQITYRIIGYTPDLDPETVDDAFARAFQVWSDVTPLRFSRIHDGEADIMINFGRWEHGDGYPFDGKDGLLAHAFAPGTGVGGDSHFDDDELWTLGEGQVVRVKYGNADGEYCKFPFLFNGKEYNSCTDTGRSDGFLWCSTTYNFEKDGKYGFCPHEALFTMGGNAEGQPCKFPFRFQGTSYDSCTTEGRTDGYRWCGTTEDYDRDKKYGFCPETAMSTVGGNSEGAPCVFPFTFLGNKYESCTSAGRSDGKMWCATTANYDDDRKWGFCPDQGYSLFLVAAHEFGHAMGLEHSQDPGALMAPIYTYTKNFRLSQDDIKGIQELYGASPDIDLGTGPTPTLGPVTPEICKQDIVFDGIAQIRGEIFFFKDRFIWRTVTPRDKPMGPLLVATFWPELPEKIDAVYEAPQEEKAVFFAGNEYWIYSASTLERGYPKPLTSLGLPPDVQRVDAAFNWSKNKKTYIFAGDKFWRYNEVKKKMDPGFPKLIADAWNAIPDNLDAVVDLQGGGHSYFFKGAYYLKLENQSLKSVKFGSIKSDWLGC

Q: For `Nc1cccc(-c2cc(C(=O)O)nc(C(=O)O)c2)c1`, which inhibition [1] is on record?
A: The inhibition was less than 50%.

Q: What about the MIC (Escherichia coli [2]) of the same molecule?
A: The MIC was 0.5 µg/mL.

Q: And the Activity (HEK293)?
A: Its Activity is “Non-Toxic”.

Q: What about the MIC [3] of the same molecule?
A: The MIC was 0.5 µg/mL.

Q: And the Selectivity ratio [4]?
A: The Selectivity ratio was 500 to 1000.

Q: What about the inhibition [5] of the same molecule?
A: The inhibition was “inactive”.

Q: And the Activity (Klebsiella pneumoniae)?
A: Its Activity is “Non-Toxic”.

Q: What about the Selectivity ratio [6] of the same molecule?
A: Its Selectivity ratio is 100 to 1000.

Q: And the inhibition [7]?
A: Its inhibition is less than 50%.

Q: What about the inhibition [8] of the same molecule?
A: Its inhibition is 48%.

Q: And the IC50 [9]?
A: Its IC50 is 0.24 µM.

Q: What about the inhibition (Bacteria) of the same molecule?
A: The inhibition was “Active”.

Q: What about the Activity (Escherichia coli [10]) of the same molecule?
A: Its Activity is “Non-Toxic”.

Reference: ChEMBL document CHEMBL4017500 (J Med Chem, 2017)
